Laboratory results reported in ChEMBL document CHEMBL4251626, “4β-amidotriazole linked podophyllotoxin congeners: DNA topoisomerase-IIα inhibition and potential anticancer agents for prostate cancer” (Eur J Med Chem, 2018).
The source made the active and inactive calls. No cut-off for these calls is given here.

How the values were obtained:
HepG2 = assay: Antiproliferative activity against human HepG2 cells after 48 hrs by MTT assay; type: functional, cell-based; settings: HepG2, 48 h
How it was run: (§1)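 Cells in DMEM/10% FBS pre-incubated 24 h at 37 °C, then compound-treated 48 h (10 mM DMSO stock diluted in medium). MTT (10 µL of 5 mg/mL) added for 4 h; formazan dissolved in DMSO, absorbance read at 570 nm. IC50 = 50% inhibitory concentration, mean of three individual experiments.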

DU-145 [1] = assay: Antimigratory activity against human DU145 cells at 0.5 to 1 uM after 24 to 48 hrs by phase contrast microscopic based scratch assay; type: functional, cell-based
How it was run: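 DU-145 cells seeded at 2x10^5/well and grown to confluence; wound made with a sterile 200 µL tip, debris washed off with PBS. Fresh medium with compound at the indicated concentrations added. Migration followed by phase-contrast microscopy with images at 0, 24 and 48 h.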

NIH3T3 = assay: Antiproliferative activity against mouse NIH/3T3 cells after 48 hrs by MTT assay; type: cell-based; settings: NIH3T3, 48 h; how it was run: as §1
DU-145 [2] = assay: Induction of apoptosis in human DU145 cells assessed as early apoptotic cells at 0.5 uM after 24 hrs by Annexin V-FITC/propidium iodide staining based flow cytometry (reference value: 0.56%); type: functional
DU-145 [3] = assay: Induction of apoptosis in human DU145 cells assessed as early apoptotic cells at 1 uM after 24 hrs by Annexin V-FITC/propidium iodide staining based flow cytometry (reference value: 0.56%); type: functional
DU-145 [4] = assay: Antiproliferative activity against human DU145 cells after 48 hrs by MTT assay; type: functional, cell-based; settings: DU-145, 48 h; how it was run: as §1
DU-145 [5] = assay: Induction of ROS production in human DU145 cells at 0.5 to 1 uM after 24 hrs by DCFDA staining based fluorescence microscopic method; type: functional, cell-based
How it was run: (§2)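 DU-145 cells (2x10^5/well) plated overnight, then treated 24 h at indicated concentrations. Medium replaced with DCFDA (10 µM) for 30 min at room temperature in the dark. After PBS washes, fluorescence was imaged by microscopy and reported as mean fluorescence intensity.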

DU-145 [6] = assay: Induction of apoptosis in human DU145 cells assessed as nuclear condensation at 0.5 to 1 uM after 24 hrs by Hoechst staining based fluorescence microscopic method; type: functional, cell-based
How it was run: (§3)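 DU-145 cells (1x10^5/well) incubated overnight, then treated 24 h. After three PBS washes, stained with Hoechst (1 µg/ml) for 20 min at 37 °C and washed. Imaged by fluorescence microscopy; random fields counted for chromatin condensation and nuclear fragmentation.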

DU-145 [7] = assay: Cell cycle arrest in human DU145 cells assessed as accumulation at G2/M phase at 1 uM after 24 hrs by propidium iodide staining based flow cytometry relative to control; type: functional
How it was run: (§4)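 DU-145 cells (2x10^5/well) serum-starved 24 h to synchronize, then treated in complete medium for 24 h. Harvested and fixed in 70% ethanol at -20 °C for 30 min. RNase A (0.1 mg/mL, 37 °C, 30 min), then propidium iodide (50 µg/mL, 30 min on ice, dark). DNA content measured by flow cytometry.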

HT-29 = assay: Antiproliferative activity against human HT-29 cells after 48 hrs by MTT assay; type: functional, cell-based; settings: HT-29, 48 h; how it was run: as §1
DU-145 [8] = assay: Induction of apoptosis in human DU145 cells assessed as live cells at 1 uM after 24 hrs by Annexin V-FITC/propidium iodide staining based flow cytometry (reference value: 96.3%); type: functional
DU-145 [9] = assay: Induction of apoptosis in human DU145 cells assessed as live cells at 0.5 uM after 24 hrs by Annexin V-FITC/propidium iodide staining based flow cytometry (reference value: 96.3%); type: functional
A549 = assay: Antiproliferative activity against human A549 cells after 48 hrs by MTT assay; type: functional, cell-based; settings: A549, 48 h; how it was run: as §1
DU-145 [10] = assay: Induction of apoptosis in human DU145 cells assessed as cell detachment from substratum at 0.5 to 1 uM after 24 hrs by phase contrast microscopic method; type: functional, cell-based
How it was run: (§5)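 DU-145 cells (2x10^5/well) plated overnight; medium replaced with fresh medium containing compound at indicated concentrations for 24 h. Cell morphology examined and photographed by phase-contrast microscopy.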

DU-145 [11] = assay: Induction of apoptosis in human DU145 cells assessed as necrotic cells at 1 uM after 24 hrs by Annexin V-FITC/propidium iodide staining based flow cytometry (reference value: 1.65%); type: functional
HeLa = assay: Antiproliferative activity against human HeLa cells after 48 hrs by MTT assay; type: functional, cell-based; how it was run: as §1
MCF7 = assay: Antiproliferative activity against human MCF7 cells after 48 hrs by MTT assay; type: functional, cell-based; settings: MCF7, 48 h; how it was run: as §1
DU-145 [12] = assay: Cell cycle arrest in human DU145 cells assessed as accumulation at G2/M phase at 0.5 uM after 24 hrs by propidium iodide staining based flow cytometry relative to control; type: functional; how it was run: as §4
DU-145 [13] = assay: Induction of apoptosis in human DU145 cells assessed as necrotic cells at 0.5 uM after 24 hrs by Annexin V-FITC/propidium iodide staining based flow cytometry (reference value: 1.65%); type: functional
DU-145 [14] = assay: Induction of apoptosis in human DU145 cells assessed as nuclear fragmentation at 0.5 to 1 uM after 24 hrs by Hoechst staining based fluorescence microscopic method; type: functional, cell-based; how it was run: as §3
DU-145 [15] = assay: Induction of apoptosis in human DU145 cells assessed as late apoptotic cells at 0.5 uM after 24 hrs by Annexin V-FITC/propidium iodide staining based flow cytometry (reference value: 1.49%); type: functional
DU-145 [16] = assay: Induction of apoptosis in human DU145 cells assessed as late apoptotic cells at 1 uM after 24 hrs by Annexin V-FITC/propidium iodide staining based flow cytometry (reference value: 1.49%); type: functional
DU-145 [17] = assay: Induction of mitochondrial membrane potential loss in human DU145 cells […] at 0.5 to 1 uM after 24 hrs by JC1 staining based flow cytometry; type: functional, cell-based
How it was run: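 Cells (2x10^5/well) treated 24 h, trypsinized and pelleted (400 g, 5 min). Incubated with freshly made JC-1 working solution for 15 min at 37 °C, washed twice in assay buffer. Analysed by flow cytometry as percentage of J-aggregate versus J-monomer cells.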

DU-145 [18] = assay: Induction of apoptosis in human DU145 cells assessed as cell shrinkage at 0.5 to 1 uM after 24 hrs by phase contrast microscopic method; type: functional, cell-based; how it was run: as §5
[19] = molecular target: DNA topoisomerase 2-alpha (Homo sapiens) (UniProt P11388); assay: Poison activity at recombinant human topoisomerase-2 alpha assessed as linear DNA formation using pHOT1 kDNA as substrate at 100 uM after 10 mins by agarose gel electrophoresis method
Chain of DNA topoisomerase 2-alpha (Homo sapiens) (P11388 whole entry): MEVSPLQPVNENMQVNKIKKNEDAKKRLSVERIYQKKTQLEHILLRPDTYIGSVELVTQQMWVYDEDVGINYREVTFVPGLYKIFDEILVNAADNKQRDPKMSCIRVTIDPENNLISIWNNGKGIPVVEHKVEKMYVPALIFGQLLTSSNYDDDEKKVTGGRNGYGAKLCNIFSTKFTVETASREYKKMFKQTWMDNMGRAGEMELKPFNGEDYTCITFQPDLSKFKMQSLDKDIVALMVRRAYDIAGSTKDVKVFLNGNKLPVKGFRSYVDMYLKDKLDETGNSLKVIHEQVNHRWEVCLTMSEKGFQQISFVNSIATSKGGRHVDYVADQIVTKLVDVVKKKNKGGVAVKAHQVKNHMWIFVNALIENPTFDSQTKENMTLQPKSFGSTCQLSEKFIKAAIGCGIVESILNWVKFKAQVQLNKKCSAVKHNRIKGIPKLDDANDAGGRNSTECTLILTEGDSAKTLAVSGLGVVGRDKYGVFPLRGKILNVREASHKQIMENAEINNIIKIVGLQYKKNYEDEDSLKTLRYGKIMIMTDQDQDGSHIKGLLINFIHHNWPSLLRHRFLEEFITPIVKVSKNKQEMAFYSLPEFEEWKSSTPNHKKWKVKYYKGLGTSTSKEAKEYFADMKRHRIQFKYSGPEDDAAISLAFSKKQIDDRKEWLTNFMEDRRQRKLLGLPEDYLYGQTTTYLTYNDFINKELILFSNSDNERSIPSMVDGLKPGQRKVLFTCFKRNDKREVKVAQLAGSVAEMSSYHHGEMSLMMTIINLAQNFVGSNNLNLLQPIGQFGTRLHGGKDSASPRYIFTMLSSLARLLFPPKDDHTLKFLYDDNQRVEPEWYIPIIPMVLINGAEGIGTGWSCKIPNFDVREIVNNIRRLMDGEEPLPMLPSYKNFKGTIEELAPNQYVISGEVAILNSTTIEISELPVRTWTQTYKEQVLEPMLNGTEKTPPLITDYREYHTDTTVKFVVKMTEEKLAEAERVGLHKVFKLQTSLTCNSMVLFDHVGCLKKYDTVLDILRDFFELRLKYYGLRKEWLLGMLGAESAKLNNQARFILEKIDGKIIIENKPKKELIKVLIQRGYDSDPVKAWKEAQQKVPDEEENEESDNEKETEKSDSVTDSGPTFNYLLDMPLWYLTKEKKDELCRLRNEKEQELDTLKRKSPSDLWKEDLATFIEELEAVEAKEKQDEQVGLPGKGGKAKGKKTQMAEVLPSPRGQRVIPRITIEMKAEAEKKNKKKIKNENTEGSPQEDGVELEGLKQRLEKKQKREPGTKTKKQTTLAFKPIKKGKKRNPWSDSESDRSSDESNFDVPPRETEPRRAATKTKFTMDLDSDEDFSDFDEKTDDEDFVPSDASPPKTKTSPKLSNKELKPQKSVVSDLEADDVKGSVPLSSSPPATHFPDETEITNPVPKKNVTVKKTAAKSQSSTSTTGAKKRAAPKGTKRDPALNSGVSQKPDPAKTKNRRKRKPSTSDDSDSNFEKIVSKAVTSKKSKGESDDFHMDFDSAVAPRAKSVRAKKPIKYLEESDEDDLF
How it was run: (§6)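 Five units human recombinant topo II, 10 min at 37 °C. Stopped with loading-dye stop buffer; products resolved on 1% agarose gel in TAE (catenated, decatenated, linear DNA).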

DU-145 [20] = assay: Induction of ROS production in human DU145 cells after 24 hrs by DCFDA staining based fluorescence microscopic method; type: functional, cell-based; how it was run: as §2
[21] = molecular target: DNA topoisomerase 2-alpha (Homo sapiens) (UniProt P11388); assay: Inhibition of recombinant human topoisomerase-2 alpha assessed as reduction in decatenation of pHOT1 kDNA at 100 uM after 10 mins by agarose gel electrophoresis method; how it was run: as §6
DU-145 [22] = assay: Induction of apoptosis in human DU145 cells after 24 hrs by Annexin V-FITC/propidium iodide staining based flow cytometry; type: functional, cell-based

## COc1cc([C@@H]2c3cc4c(cc3C(NC(=O)c3cn(-c5ccc(Cl)cc5)nn3)[C@H]3COC(=O)[C@H]23)OCO4)cc(OC)c1OC (single isomer, unassigned)
HepG2
  IC50: 780 nM
DU-145 [1]
  Activity: inactive
NIH3T3
  IC50: 89000 nM
DU-145 [2]
  Activity: 3.94%
DU-145 [3]
  Activity: 4.35%
DU-145 [4]
  IC50: 700 nM
DU-145 [5]
  Activity: Active
DU-145 [6]
  Activity: Active
DU-145 [7]
  Activity: 35.61%
HT-29
  IC50: 4110 nM
DU-145 [8]
  Activity: 93.69%
DU-145 [9]
  Activity: 93.72%
A549
  IC50: 1200 nM
DU-145 [10]
  Activity: Active
DU-145 [11]
  Activity: 0.16%
HeLa
  IC50: 780 nM
MCF7
  IC50: 970 nM
DU-145 [12]
  Activity: 31.94%
DU-145 [13]
  Activity: 0.41%
DU-145 [14]
  Activity: Active
DU-145 [15]
  Activity: 1.93%
DU-145 [16]
  Activity: 1.8%
DU-145 [17]
  Activity: inactive
DU-145 [18]
  Activity: Active
[19]
  Activity: Active

## COc1cc([C@@H]2c3cc4c(cc3C(NC(=O)c3cn(-c5ccc(C(F)(F)F)cc5)nn3)[C@H]3COC(=O)[C@H]23)OCO4)cc(OC)c1OC (single isomer, unassigned)
HepG2
  IC50: 1210 nM
DU-145 [1]
  Activity: Active
DU-145 [20]
  Activity: Dose-dependent effect
NIH3T3
  IC50: 83800 nM
DU-145 [2]
  Activity: 7.01%
DU-145 [3]
  Activity: 17.65%
DU-145 [4]
  IC50: 890 nM
DU-145 [6]
  Activity: Active
DU-145 [7]
  Activity: 56.16%
HT-29
  IC50: 4400 nM
DU-145 [8]
  Activity: 79.84%
DU-145 [9]
  Activity: 89.65%
A549
  IC50: 1960 nM
DU-145 [10]
  Activity: Active
DU-145 [11]
  Activity: 0.05%
[21]
  inhibition: Active
HeLa
  IC50: 1210 nM
MCF7
  IC50: 1350 nM
DU-145 [12]
  Activity: 52.42%
DU-145 [13]
  Activity: 0.74%
DU-145 [14]
  Activity: Active
DU-145 [15]
  Activity: 2.6%
DU-145 [16]
  Activity: 2.46%
DU-145 [17]
  Activity: Active
DU-145 [22]
  Activity: Dose-dependent effect
DU-145 [18]
  Activity: Active
